One series has as its target Histamine H3 receptor (Homo sapiens, UniProt Q9Y5N1). Description: Displacement of [3H]-N-alpha-methylhistamine from human recombinant histamine H3 receptor expressed in HEK cells after 30 mins by scintillation counting. The format is cell-based, HEK293. The gist of the method: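 P2 membrane pellet from HEK cells expressing recombinant human H3, 3 µg protein per well, in 50 mM Tris–HCl pH 7.4 with 1 nM [3H]N-methylhistamine (82 Ci/mmol). Compound tested at half-log steps across five orders of magnitude. Nonspecific binding defined with 10^-5 M thioperamide. 30 min at 30 °C, then filtration on 0.3% PEI-soaked GF/B filters, three buffer rinses, scintillation counting. Ki from nonlinear least-squares curve fit.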

The nature of series [1]: AUC (0 to 6 hrs) in rat at 10 mg/kg, po. The format is ADME, organism-based. Details: time < 6 hr, dose 10 mg/kg, route oral. Conditions: plasma. In short, it runs like this: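 Rat exposure measured after a 10 mg/kg oral dose; AUC taken over 0–6 h, in ng·h/ml.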
A short description of series [2]: Drug level in mouse brain at 10 mg/kg, po after 4 hrs. Details: dose 10 mg/kg, route oral. The format is ADME, organism-based. Conditions: read-out: Drug uptake. The gist of the method: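 Mouse brain concentration measured 4 h after a 10 mg/kg oral dose, in ng/g.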
Series [3] concerns the target Histamine H3 receptor (Mus musculus) (UniProt P58406). Description: Displacement of [3H]-N-alpha-methylhistamine from histamine H3 receptor in […] mouse cortex after 4 hrs by scintillation counting. In short, it runs like this: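 Ex vivo binding in cortex dissected from individual ICR mice, read at 4 h. Cortex homogenized in ice-cold 50 mM Na2HPO4–KH2PO4 pH 6.8 and frozen at −80 °C for at least 12 h; protein measured by BCA. Homogenate incubated 30 min at room temperature with 1 nM [3H]N-methylhistamine and 0.1% BSA; thioperamide defines nonspecific binding. Quadruplicates, filtered on PEI-presoaked GF/B; specific = total − nonspecific.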
On the technique in general: Loss of bound radioactivity is the signal in a displacement assay; it reports binding, not function.

A further series concerns the target Cytochrome P450 3A4 (Homo sapiens, UniProt P08684). As to the kind of experiment: Inhibition of CYP3A4. The format is ADME. The gist of the method:
(§1)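 CYP3A4, 2D6 and 2C9 inhibition tested under both pre-incubation and co-incubation conditions.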

The target of another series is Cytochrome P450 2D6 (Homo sapiens, UniProt P10635). Description: Inhibition of CYP2D6. The format is ADME. In short, it runs like this: as §1
The target of another series is Cytochrome P450 2C9 (Homo sapiens, UniProt P11712). Description: Inhibition of CYP2C9. The format is ADME. The gist of the method:
as §1

Sequence of Cytochrome P450 2C9 (P11712 whole entry): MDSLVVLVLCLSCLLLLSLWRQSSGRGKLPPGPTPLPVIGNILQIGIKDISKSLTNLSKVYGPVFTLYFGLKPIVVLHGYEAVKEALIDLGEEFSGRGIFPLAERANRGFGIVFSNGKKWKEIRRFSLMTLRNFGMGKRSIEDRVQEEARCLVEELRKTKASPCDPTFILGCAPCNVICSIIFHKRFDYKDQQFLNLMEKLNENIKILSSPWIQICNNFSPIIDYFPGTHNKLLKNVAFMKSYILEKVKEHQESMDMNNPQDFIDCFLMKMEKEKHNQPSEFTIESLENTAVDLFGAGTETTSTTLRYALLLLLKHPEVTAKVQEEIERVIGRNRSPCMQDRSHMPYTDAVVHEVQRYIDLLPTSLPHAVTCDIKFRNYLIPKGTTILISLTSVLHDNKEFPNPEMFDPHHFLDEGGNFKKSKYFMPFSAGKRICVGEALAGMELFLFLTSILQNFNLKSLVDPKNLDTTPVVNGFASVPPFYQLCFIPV
Sequence of Cytochrome P450 2D6 (P10635 whole entry): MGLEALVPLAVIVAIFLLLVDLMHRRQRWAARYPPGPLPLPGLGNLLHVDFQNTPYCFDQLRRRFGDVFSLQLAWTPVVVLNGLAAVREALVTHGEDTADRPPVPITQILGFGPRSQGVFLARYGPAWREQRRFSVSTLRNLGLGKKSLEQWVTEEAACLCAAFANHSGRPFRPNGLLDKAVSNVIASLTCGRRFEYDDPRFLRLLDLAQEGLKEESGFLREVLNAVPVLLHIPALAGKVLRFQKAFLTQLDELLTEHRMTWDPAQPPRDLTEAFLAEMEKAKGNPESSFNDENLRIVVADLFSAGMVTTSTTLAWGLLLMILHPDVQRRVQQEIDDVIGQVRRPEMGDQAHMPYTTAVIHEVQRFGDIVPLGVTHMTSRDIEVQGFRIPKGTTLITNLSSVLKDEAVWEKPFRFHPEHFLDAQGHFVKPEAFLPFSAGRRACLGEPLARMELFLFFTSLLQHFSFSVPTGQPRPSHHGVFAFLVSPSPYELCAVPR
Sequence of Histamine H3 receptor (Q9Y5N1 whole entry): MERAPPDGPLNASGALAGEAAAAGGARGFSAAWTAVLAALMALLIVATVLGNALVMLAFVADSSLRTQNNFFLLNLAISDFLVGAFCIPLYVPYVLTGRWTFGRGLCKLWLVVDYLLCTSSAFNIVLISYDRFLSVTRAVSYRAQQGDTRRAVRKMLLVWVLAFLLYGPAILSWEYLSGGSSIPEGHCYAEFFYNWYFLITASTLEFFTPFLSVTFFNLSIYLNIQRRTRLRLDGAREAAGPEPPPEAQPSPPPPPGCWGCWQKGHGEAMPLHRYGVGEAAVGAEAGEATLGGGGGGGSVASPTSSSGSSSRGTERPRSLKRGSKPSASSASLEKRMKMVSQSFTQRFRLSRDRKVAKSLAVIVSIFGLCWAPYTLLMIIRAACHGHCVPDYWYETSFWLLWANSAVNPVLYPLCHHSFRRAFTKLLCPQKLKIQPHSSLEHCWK
Sequence of Cytochrome P450 3A4 (P08684 whole entry): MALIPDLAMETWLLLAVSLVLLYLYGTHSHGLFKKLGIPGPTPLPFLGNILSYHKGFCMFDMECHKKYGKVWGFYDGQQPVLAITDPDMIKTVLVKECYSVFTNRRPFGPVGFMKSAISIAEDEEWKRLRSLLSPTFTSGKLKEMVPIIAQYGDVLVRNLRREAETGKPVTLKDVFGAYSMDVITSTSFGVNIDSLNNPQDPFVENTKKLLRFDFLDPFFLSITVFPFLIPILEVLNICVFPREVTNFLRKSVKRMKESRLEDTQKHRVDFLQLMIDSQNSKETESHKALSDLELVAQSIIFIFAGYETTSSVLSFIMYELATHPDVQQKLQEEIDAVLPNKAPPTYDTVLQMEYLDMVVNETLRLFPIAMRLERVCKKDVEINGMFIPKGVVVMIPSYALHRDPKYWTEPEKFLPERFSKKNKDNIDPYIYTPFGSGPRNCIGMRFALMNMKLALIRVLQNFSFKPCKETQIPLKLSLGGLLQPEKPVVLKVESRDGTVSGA
Sequence of Histamine H3 receptor (Mus musculus) (P58406 whole entry): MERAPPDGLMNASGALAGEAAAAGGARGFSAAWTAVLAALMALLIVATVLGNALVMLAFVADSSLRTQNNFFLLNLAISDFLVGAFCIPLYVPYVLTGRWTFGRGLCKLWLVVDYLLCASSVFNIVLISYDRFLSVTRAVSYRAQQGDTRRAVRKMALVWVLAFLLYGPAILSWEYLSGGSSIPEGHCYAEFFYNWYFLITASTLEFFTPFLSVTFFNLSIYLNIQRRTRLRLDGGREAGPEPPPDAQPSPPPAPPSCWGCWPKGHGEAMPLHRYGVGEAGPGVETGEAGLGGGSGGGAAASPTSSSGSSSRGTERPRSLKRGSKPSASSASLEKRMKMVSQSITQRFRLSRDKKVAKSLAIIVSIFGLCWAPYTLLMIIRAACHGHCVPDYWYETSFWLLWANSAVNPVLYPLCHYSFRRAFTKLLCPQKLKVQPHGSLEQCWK

For orientation: Ki means a measure of affinity in units of concentration, obtained from inhibition or displacement. Turning to `Clc1ccccc1-c1nnc(N2CCC(N3CCCCC3)CC2)s1`, the inhibition constant Ki on Histamine H3 receptor worked out at 69 nM. Same read-out and setting: next, `c1n[nH]cc1-c1nnc(N2CCC(N3CCCCC3)CC2)s1`: 192 nM. One may read the AUC(0-t) as exposure summed from dosing to a finite time, without extrapolation to infinity. `COc1cc(Cl)cc(-c2nnc(N3CCC(N4CCCCC4)CC3)s2)c1`: at Histamine H3 receptor, the inhibition constant (Ki) worked out at 12 nM. Further, in series [1], the AUC(0-t) at 6 h turned out to be 379 ng·h/mL. For the same compound, the concentration at 4 h in series [2] worked out at 9030 ng/g. For the same compound, the Activity in series [3] came out at 90%. In addition, the INH on Cytochrome P450 3A4, on Cytochrome P450 2D6 and at Cytochrome P450 2C9 was > 20 µM in each case.

Regarding `c1cnc(-c2nnc(N3CCC(N4CCCCC4)CC3)s2)nc1`, the Ki at Histamine H3 receptor is 103 nM.

Turning to `N#Cc1cccc(-c2nnc(N3CCC(N4CCCCC4)CC3)s2)c1`, the Ki on Histamine H3 receptor is 42.6 nM. Regarding `Fc1ccc(-c2nnc(N3CCC(N4CCCCC4)CC3)s2)cc1`, on Histamine H3 receptor, the inhibitory constant (Ki) was 39 nM.

Consider `COc1ccc(-c2nnc(N3CCC(N4CCCCC4)CC3)s2)cc1`, for which the Ki on Histamine H3 receptor worked out at 40.1 nM. Take `Cc1ccccc1-c1nnc(N2CCC(N3CCCCC3)CC2)s1`: the Ki at Histamine H3 receptor came to 36 nM. The same measure, in the same setting: next, `CCN1CCN(c2nnc(-c3ccc(OC)cc3)s2)CC1`: 162 nM; `CC(=O)c1ccccc1-c1nnc(N2CCC(N3CCCCC3)CC2)s1`: 8.4 nM. For the compound `COc1ccccc1-c1nnc(N2CCC(N3CCCCC3)CC2)s1`, the Ki on Histamine H3 receptor amounted to 40 nM.

Regarding `c1ccc(-c2nnc(N3CCC(N4CCCCC4)CC3)s2)nc1`, at Histamine H3 receptor, the Ki amounted to 30 nM. Still for that read-out and setting: next, `COc1ccc(-c2nnc(N3CCN(C4CCCC4)CC3)s2)cc1`: 182 nM; `CC(=O)c1cccc(-c2nnc(N3CCC(N4CCCCC4)CC3)s2)c1`: 4 nM; `Cc1ccc(-c2nnc(N3CCC(N4CCCCC4)CC3)s2)cc1`: 163 nM. For `COc1cccc(-c2nnc(N3CCC(N4CCCCC4)CC3)s2)n1`, the Ki on Histamine H3 receptor stood at 3.5 nM. For the same compound, in series [2], the concentration at 4 h was 1530 ng/g. The compound further returned an Activity in series [3] of 74%. Besides, the INH at Cytochrome P450 3A4, at Cytochrome P450 2D6 and on Cytochrome P450 2C9 was > 20 µM in each case. Turning to `COc1ccc(-c2nnc(N3CCC(N4CCCC4)CC3)s2)cc1`, the Ki at Histamine H3 receptor was 601 nM.

Regarding `COc1ncc(-c2nnc(N3CCC(N4CCCCC4)CC3)s2)s1`, at Histamine H3 receptor, the Ki turned out to be 28 nM.

On to `Cc1cccc(-c2nnc(N3CCC(N4CCCCC4)CC3)s2)c1`, for which, at Histamine H3 receptor, the Ki amounted to 60 nM.

Regarding `COc1ccc(-c2nnc(N3CCN4CCCC4C3)s2)cc1` (stereo not given), the Ki on Histamine H3 receptor is 653 nM. In the case of `CC(=O)c1ccc(-c2nnc(N3CCC(N4CCCCC4)CC3)s2)cc1`, on Histamine H3 receptor, the inhibition constant (Ki) came to 65 nM.

Consider `O=C(Nc1nnc(N2CCC(N3CCCCC3)CC2)s1)NC1CCCC1`, for which the inhibitory constant (Ki) on Histamine H3 receptor worked out at 48.6 nM. In addition, the INH at Cytochrome P450 3A4, on Cytochrome P450 2D6 and on Cytochrome P450 2C9 was > 20 µM throughout. Turning to `Clc1ccc(-c2nnc(N3CCC(N4CCCCC4)CC3)s2)cc1`, the Ki on Histamine H3 receptor was determined as 161 nM. Take `N#Cc1cc(C#N)cc(-c2nnc(N3CCC(N4CCCCC4)CC3)s2)c1`: the Ki at Histamine H3 receptor came out at 23 nM. Take `c1ccc(-c2nnc(N3CCC(N4CCCCC4)CC3)s2)cc1`: the Ki on Histamine H3 receptor was determined as 80.1 nM. For `Clc1cccc(-c2nnc(N3CCC(N4CCCCC4)CC3)s2)c1`, at Histamine H3 receptor, the Ki came out at 49 nM. `Fc1cccc(-c2nnc(N3CCC(N4CCCCC4)CC3)s2)c1`: the Ki on Histamine H3 receptor turned out to be 62 nM. With `COc1cc(F)cc(-c2nnc(N3CCC(N4CCCCC4)CC3)s2)c1`, the Ki at Histamine H3 receptor was found to be 16 nM. Regarding `Cc1cccc(-c2nnc(N3CCC(N4CCCCC4)CC3)s2)n1`, the inhibition constant Ki on Histamine H3 receptor came to 6.1 nM. On to `COc1cc(OC)cc(-c2nnc(N3CCC(N4CCCCC4)CC3)s2)c1`, for which the Ki at Histamine H3 receptor is 15 nM. Same read-out and setting: then `COc1cccc(-c2nnc(N3CCC(N4CCCCC4)CC3)s2)c1`, with 31.9 nM; and `Fc1cc(F)cc(-c2nnc(N3CCC(N4CCCCC4)CC3)s2)c1`, with 50 nM. In the case of `Clc1cc(Cl)cc(-c2nnc(N3CCC(N4CCCCC4)CC3)s2)c1`, the Ki on Histamine H3 receptor is 72 nM. Take `COc1cc(C#N)cc(-c2nnc(N3CCC(N4CCCCC4)CC3)s2)c1`: the Ki on Histamine H3 receptor came to 12 nM. Take `Fc1ccccc1-c1nnc(N2CCC(N3CCCCC3)CC2)s1`: at Histamine H3 receptor, the inhibitory constant (Ki) turned out to be 36 nM. With `N#Cc1ccc(-c2nnc(N3CCC(N4CCCCC4)CC3)s2)cc1`, on Histamine H3 receptor, the Ki is 36.4 nM.

Source of the values: ChEMBL document CHEMBL1641463, “Discovery of a series of potent arylthiadiazole H(3) antagonists” (Bioorg Med Chem Lett, 2011).
